Results published in publication PMC4654616 (ACS chemical biology, 2015).
Read-outs that look alike come from different tables or passages of the source.

How the values were obtained:
[1] = target: T1, uPAR•uPAATF interaction (Homo sapiens, UniProt Q03405); assay: Microtiter-based ELISA for uPAR•uPAATF; assay type: binding
Outline: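 Wells were coated with uPA_ATF (2 µg·mL⁻¹ in PBS, 2 h, 4 °C) and blocked 1 h at room temperature. Purified uPAR lacking the GPI anchor (75 nM, PBS with 0.025% Triton X-100) was added with test compound for 30 min. Compound was screened at 50 µM or titrated 100 to 0.4 µM, with 1% DMSO final. After washing, bound uPAR was detected by biotinylated anti-uPAR antibody (1 h), streptavidin-HRP (20 min) and TMB/H₂O₂ with H₂SO₄ stop; n = 2.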

[2] = target: T1, uPAR•uPAATF interaction; assay type: binding
[3] = target: T2, uPAR (Homo sapiens, UniProt Q03405); assay: Isothermal titration calorimetry of 7 against purified uPAR; assay type: binding
T2 sequence (Q03405 23-305 limits assumed): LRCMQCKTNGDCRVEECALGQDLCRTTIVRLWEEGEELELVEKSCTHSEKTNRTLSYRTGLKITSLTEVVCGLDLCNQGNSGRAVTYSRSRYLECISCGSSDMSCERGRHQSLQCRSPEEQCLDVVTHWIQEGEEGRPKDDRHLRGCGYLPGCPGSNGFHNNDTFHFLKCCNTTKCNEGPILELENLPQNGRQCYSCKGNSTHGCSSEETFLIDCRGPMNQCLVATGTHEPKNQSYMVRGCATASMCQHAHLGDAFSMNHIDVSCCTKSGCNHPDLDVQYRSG

[4] = target: VTN•uPAR•uPAATF interaction (Homo sapiens, UniProt Q03405); assay: Microtiter-based ELISA for uPAR•VTN; assay type: binding
Chain of VTN•uPAR•uPAATF interaction (Q03405 23-305 limits assumed): as above
Outline: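 Full-length VTN (5 µg·mL⁻¹, carbonate buffer pH 9.6) was coated 12 h at 4 °C, then blocked 1 h at room temperature. Wells received 120 nM uPAR•uPA_ATF complex in PBS with 0.01% Triton X-100 plus test compound for 60 min. Compound was screened at 50 µM or titrated 100 to 0.4 µM, with 1% DMSO final. Bound uPAR was detected by biotinylated anti-uPAR antibody (1 h), streptavidin-HRP (20 min) and TMB/H₂O₂ with H₂SO₄ stop; n = 2.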

[5] = target: uPAR•uPA binding on HEK-293-uPAR cells (Homo sapiens, UniProt Q03405); assay: FACS analysis of FITC-conjugated uPA binding to HEK-293-uPAR cells; assay type: cell-based; conditions: read-out: inhibition of uPA-FITC binding to uPAR (FACS)
Chain of uPAR•uPA binding on HEK-293-uPAR cells (Q03405 23-305 limits assumed): as above

[6] = system: MDA-MB-231 cells; assay: Boyden Matrigel invasion chamber assay; assay type: cell-based; conditions: Homo sapiens, MDA-MB-231, 16 h, read-out: IC50 for MDA-MB-231 cell invasion
Outline: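 MDA-MB-231 cells were serum-starved 4 h. Matrigel inserts had fibronectin (30 ng µl⁻¹) coated on the underside overnight at 4 °C and were equilibrated 2 h in serum-free medium. The upper chamber received 5 × 10⁴ cells in 0.1% FBS medium with test compound or 1% DMSO. The lower chamber held 10% FBS medium with the same compound. After 16 h at 37 °C, invaded cells were methanol-fixed, hematoxylin-stained and counted in ten 200× fields; n = 3.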

[7] = MTT cell viability assay; assay type: cell-based, human; conditions: human, MDA-MB-231 cells
Outline: (§1)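 MDA-MB-231 cells were grown in DMEM with 10% FBS and 1% penicillin/streptomycin at 37 °C, 5% CO₂. Cells (10⁴/well) were plated overnight, then treated 3 days with test compound or DMSO control. MTT (20 µl of 5 mg/ml) was added for 2 h at 37 °C. Viable cells were quantified by absorbance at 570 nm with 630 nm reference.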

[8] = system: MDA-MB-231 cells; assay: MTT cell viability assay; assay type: cell-based, human; conditions: MDA-MB-231, 100 µM
Outline: as §1

[9] = system: FAK phosphorylation in MDA-MB-231 cells; assay: Western blot for phospho-FAK; assay type: cell-based, human
Outline: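 MDA-MB-231 lysates were made in RIPA buffer with protease and phosphatase inhibitors. Thirty micrograms of protein were resolved on 10% SDS-PAGE and transferred to nitrocellulose. Blots were probed overnight at 4 °C for total FAK, phospho-FAK (Y397) or actin. Dye-conjugated anti-mouse or anti-rabbit secondaries were detected by infrared fluorescence imaging.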

[10] = system: Rac1 activation in MDA-MB-231 cells; assay: Rac1 pull-down assay; assay type: cell-based, human
[11] = target: T2, uPAR; assay: Saturation transfer difference; assay type: binding; conditions: 438 µM 7, uPAR 50 fold less
[12] = target: T2, uPAR; assay: Fluorescence polarization, displacement of AE147-FAM peptide from uPAR; assay type: binding
Outline: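 Test compound was serially diluted in DMSO, then in PBS with 0.01% Triton X-100 (final 100 µM to 0.046 µM). It was preincubated at least 15 min with uPAR before AE147-FAM peptide was added. Final levels were 320 nM uPAR, 100 nM peptide and 2% DMSO. Polarization was read at ex 485/em 530 nm in duplicate. Peptide-only and uPAR + peptide controls were run in quadruplicate.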

T1 sequence (Q03405 23-305 limits assumed): as above

Structure (SMILES) | IC50 ([1]; IC50 for inhibition of uPAR•uPAATF interaction (ELISA), 75 nM uPAR, immobilized uPAATF) [µM] | IC50 [2] [µM] | Kd [3] [µM] | enthalpy (ΔH) (ITC) ([3]; 25 °C) [kcal/mol] | entropy (ΔS) (ITC) ([3]; 25 °C) [kcal/mol] | IC50 [4] [µM] | inhibition at 100 µM [5] [%] | IC50 [6] [µM] | viability at 3 days, 100 µM [7] [%] | cytotoxicity [8] | FAK phosphorylation at Y397 [9] | Rac1 activation [10] | direct binding to uPAR (STD-NMR and ITC) [11] | Ki [12] [µM] | IC50 [1] [µM]
Cc1ccc(N2C(=O)C(O)=C(C(=O)c3ccc(Cl)cc3)C2c2cccc(F)c2)cc1Br (stereo not drawn) [Compound 7, 1-(3-bromo-4-methylphenyl)-4-(4-chlorobenzoyl)-5-(3-fluorophenyl)-3-hydroxy-1H-pyrrol-2(5H)-one] | 18 | 12.9 | 17.2 | -6.4 | 0.01 | 32.8 | ~40 | 35 | > 80 | not cytotoxic | significantly inhibited | inhibited Rac1 activation in a concentration-dependent manner | binds directly to uPAR |  | 
CCCCCCOc1cccc(N2C(=O)C(O)=C(C(=O)c3ccccc3)C2c2ccc(CC)cc2)c1 (stereo not drawn) [Compound 1, 4-benzoyl-5-(4-ethylphenyl)-1-(3-(hexyloxy)phenyl)-3-hydroxy-1H-pyrrol-2(5H)-one] |  |  |  |  |  |  |  |  |  |  |  |  |  | 4.2 | 58
